Laboratory results: ChEMBL document CHEMBL4619810, “Fluorescent H2 Receptor Squaramide-Type Antagonists: Synthesis, Characterization, and Applications” (ACS Med Chem Lett, 2020)
Activity calls are given as the source filed them. The calls are words filed in the database; no cut-off is given here.

Assays:
Histamine H2 receptor [1] = target: Histamine H2 receptor (Rattus norvegicus, UniProt P25102); assay: Displacement of [125I]-aminopotentidine from rat H2R expressed in human COS7 cells incubated for 90 mins gamma counting method; type: cell-based, COS-7
HEK-293T [2] = assay: Cytotoxicity against human HEK293T cells assessed as reduction in cell viability at 100 nM incubated for 90 mins by flow cytometry analysis; type: cell-based; conditions: 1.5 h, 0.1 µM
Histamine H2 receptor [3] = target: T1, Histamine H2 receptor (Homo sapiens, UniProt P25021); assay: Binding affinity to human H2R expressed in human HEK293T cells incubated for 60 mins by automated cell imaging analysis; type: cell-based, HEK-293T
Histamine H2 receptor [4] = target: T1, Histamine H2 receptor; assay: Binding affinity to human H2R expressed in human HEK293T cells incubated for 90 mins by flowcytometry; type: cell-based, HEK-293T
Method in brief: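 Flow cytometric saturation binding of fluorescent ligands on suspended HEK293T-hH2R-qs5 cells, 90 min incubation; pKd reported as mean ± SEM from three independent experiments, each in duplicate.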

Histamine H2 receptor [5] = target: T1, Histamine H2 receptor; assay: Binding affinity to human H2R expressed in human HEK293T cells incubated for 60 mins by imaging flow cytometry analysis; type: cell-based; conditions: for Ka: HEK-293T
Histamine H2 receptor [6] = target: T1, Histamine H2 receptor; assay: Displacement of [3H]UR-DE257 from Gsalphas-coupled human H2R expressed in baculovirus infected Sf9 cells incubated for 60 mins by scintillation counting method
HEK-293T [7] = assay: Cytotoxicity against human HEK293T cells assessed as reduction in cell viability at 150 nM incubated for 60 mins by H33342 staining based imaging analysis; conditions: 1 h, 0.15 µM
Histamine H2 receptor [8] = target: T1, Histamine H2 receptor; conditions: Sf9
Histamine H2 receptor [9] = target: T1, Histamine H2 receptor; assay: Binding affinity to H2R in human HEK293T cell membrane assessed as drug localization at 100 nM in presence of famotidine incubated for 20 mins by confocal microscopy analysis; type: cell-based; conditions: HEK-293T
Method in brief: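 HEK293T-hH2R-qs5 cells incubated with fluorescent ligand (100 nM) for 20 min at rt in the presence of famotidine (300-fold excess) to define nonspecific binding; membrane localization imaged by confocal laser scanning microscopy, 63x/1.40 oil objective.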

Histamine H2 receptor [10] = target: T1, Histamine H2 receptor; assay: Binding affinity to H2R in human HEK293T cell membrane assessed as drug localization at 75 nM incubated for 60 mins followed by compound washoff by confocal microscopy analysis; type: cell-based; conditions: HEK-293T
Method in brief: (§1)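 Adherent HEK293T-hH2R-qs5 cells incubated with fluorescent ligand 60 min at rt, then washed; Hoechst 33342 nuclear counterstain; famotidine (300-fold excess) defines nonspecific binding; membrane localization imaged by automated cell imaging.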

Histamine H2 receptor [11] = target: T1, Histamine H2 receptor; assay: Agonist activity at human H2R expressed in human HEK293T cells assessed as effect on beta-arrestin2 recruitment incubated for 60 mins by brightglo-reagent based assay; type: cell-based; conditions: HEK-293T
Histamine H2 receptor [12] = target: T1, Histamine H2 receptor; assay: Binding affinity to H2R in human HEK293T cell membrane assessed as drug localization at 100 nM incubated for 20 mins by confocal microscopy analysis; type: cell-based; conditions: HEK-293T
Method in brief: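 Live HEK293T-hH2R-qs5 cells exposed to fluorescent ligand at 100 nM, 20 min, room temperature; receptor binding at the cell membrane visualized by confocal laser scanning microscopy (63x/1.40 oil immersion objective).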

HEK-293T [13] = assay: Cytotoxicity against human HEK293T cells assessed as reduction in cell viability at 500 nM incubated for 60 mins by H33342 staining based imaging analysis; conditions: 1 h, 0.5 µM
HEK-293T [14] = assay: Cytotoxicity against human HEK293T cells assessed as reduction in cell viability at 500 nM incubated for 90 mins by flow cytometry analysis; type: cell-based; conditions: 1.5 h, 0.5 µM
Histamine H2 receptor [15] = target: T1, Histamine H2 receptor; assay: Binding affinity to H2R in human HEK293T cell membrane assessed as drug localization at 500 nM incubated for 60 mins followed by compound washoff by confocal microscopy analysis; type: cell-based; conditions: HEK-293T; method in brief: as §1
HEK-293T [16] = assay: Cytotoxicity against human HEK293T cells assessed as reduction in cell viability at 3000 nM incubated for 60 mins by H33342 staining based imaging analysis; conditions: 1 h, 3 µM
HEK-293T [17] = assay: Cytotoxicity against human HEK293T cells assessed as reduction in cell viability at 3000 nM incubated for 90 mins by flow cytometry analysis; type: cell-based; conditions: 1.5 h, 3 µM
HEK-293T [18] = assay: Cytotoxicity against human HEK293T cells assessed as reduction in cell viability at 3500 nM incubated for 90 mins by flow cytometry analysis; type: cell-based; conditions: 1.5 h, 3.5 µM
Histamine H2 receptor [19] = target: T1, Histamine H2 receptor; assay: Binding affinity to H2R (unknown origin)
Histamine H2 receptor [20] = target: T1, Histamine H2 receptor; assay: Binding affinity to H2R in human HEK293T cell membrane assessed as drug localization at 250 nM incubated for 60 mins followed by compound washoff by confocal microscopy analysis; type: cell-based; conditions: HEK-293T; method in brief: as §1
HEK-293T [21] = assay: Cytotoxicity against human HEK293T cells assessed as reduction in cell viability at 1000 nM incubated for 60 mins by H33342 staining based imaging analysis; conditions: 1 h, 1 µM
Histamine H2 receptor [22] = target: T1, Histamine H2 receptor; assay: Binding affinity to human H2R expressing Sf9 cells incubated for 60 mins by microbeta scintillation counter method

T1 sequence (P25021 whole entry): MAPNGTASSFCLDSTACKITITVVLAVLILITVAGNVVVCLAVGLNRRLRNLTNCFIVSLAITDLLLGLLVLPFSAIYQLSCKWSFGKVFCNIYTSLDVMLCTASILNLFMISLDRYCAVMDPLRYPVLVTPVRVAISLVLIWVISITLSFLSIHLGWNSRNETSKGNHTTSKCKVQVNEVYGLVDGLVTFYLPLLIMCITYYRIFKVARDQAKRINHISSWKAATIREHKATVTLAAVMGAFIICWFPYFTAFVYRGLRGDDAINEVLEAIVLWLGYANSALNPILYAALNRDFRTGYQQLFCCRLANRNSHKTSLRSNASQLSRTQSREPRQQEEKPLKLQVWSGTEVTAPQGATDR
Sequence of Histamine H2 receptor (Rattus norvegicus, UniProt P25102) (P25102 whole entry): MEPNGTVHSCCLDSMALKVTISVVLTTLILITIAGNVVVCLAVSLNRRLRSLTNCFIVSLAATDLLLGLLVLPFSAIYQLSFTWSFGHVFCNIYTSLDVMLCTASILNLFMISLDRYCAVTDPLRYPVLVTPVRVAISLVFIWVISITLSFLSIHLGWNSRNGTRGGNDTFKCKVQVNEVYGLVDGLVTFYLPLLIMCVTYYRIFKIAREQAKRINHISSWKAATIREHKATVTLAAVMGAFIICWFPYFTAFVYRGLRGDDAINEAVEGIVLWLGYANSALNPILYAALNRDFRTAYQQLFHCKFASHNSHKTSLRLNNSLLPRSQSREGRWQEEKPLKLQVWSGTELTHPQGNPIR

SMILES | Kd (Histamine H2 receptor [3]) | Kd (Histamine H2 receptor [4]) | Ki (Histamine H2 receptor [6]) | pKb (Histamine H2 receptor [8]) | Activity (Histamine H2 receptor [11]) | Activity (HEK-293T [14]) | also measured
N#CN=C(NCCCCCCCCNc1ccc([N+](=O)[O-])c2n[o+][n-]c12)NCCCOc1cccc(CN2CCCCC2)c1 |  |  |  |  |  |  | Ki (Histamine H2 receptor [1]): < 100 nM
CC1(C)C(/C=C/C=C/C=C2\N(CCCCCC(=O)NCCCCNc3c(NCCCOc4cccc(CN5CCCCC5)c4)c(=O)c3=O)c3cc(S(=O)(=O)O)ccc3C2(C)C)=[N+](CCCCS(=O)(=O)[O-])c2ccccc21 |  |  | 2040 nM |  | inactive |  | 
CC1(C)C(/C=C/C=C/C=C2\N(CCCCCC(=O)NCCCCCCNc3c(NCCCOc4cccc(CN5CCCCC5)c4)c(=O)c3=O)c3cc(S(=O)(=O)O)ccc3C2(C)C)=[N+](CCCCS(=O)(=O)[O-])c2ccccc21.O=C(O)C(F)(F)F.O=C(O)C(F)(F)F | 447 nM |  | 1320 nM |  |  |  | Activity (Histamine H2 receptor [15]): Active; Activity (HEK-293T [16]): Non-Toxic
CC1(C)C(/C=C/C=C/C=C2\N(CCCCCC(=O)NCCCCCNc3c(NCCCOc4cccc(CN5CCCCC5)c4)c(=O)c3=O)c3ccccc3C2(C)C)=[N+](CCCCS(=O)(=O)[O-])c2ccccc21 |  |  |  |  |  |  | pKb (Histamine H2 receptor [19]): 6.89
[3H]CC([3H])C(=O)NCCCCCCNc1c(NCCCOc2cccc(CN3CCCCC3)c2)c(=O)c1=O (centres undefined) |  |  |  |  |  |  | Kd (Histamine H2 receptor [22]): 31 nM
CNc1ccccc1C(=O)NCCN/C(=N\C#N)NCCCOc1cccc(CN2CCCCC2)c1 |  |  |  |  |  |  | Ki (Histamine H2 receptor [1]): < 100 nM

Continued, in another order:

Kd (Histamine H2 receptor [3]) | Kd (Histamine H2 receptor [4]) | Ki (Histamine H2 receptor [6]) | pKb (Histamine H2 receptor [8]) | Activity (Histamine H2 receptor [11]) | SMILES | Activity (HEK-293T [14]) | also measured
15.1 nM | 12.9 nM | 21.4 nM | 7.73 | inactive | C[N+]1=C(/C=C/C=C/C=C2\N(CCCCCC(=O)NCCCCCCNc3c(NCCCOc4cccc(CN5CCCCC5)c4)c(=O)c3=O)c3ccccc3C2(C)C)C(C)(C)c2ccccc21.O=C(O)C(F)(F)F.O=C([O-])C(F)(F)F |  | Activity (HEK-293T [2]): Non-Toxic; Ka (Histamine H2 receptor [5]): 15000 to 33300 M⁻¹ s⁻¹; Activity (HEK-293T [7]): Non-Toxic; Activity (Histamine H2 receptor [9]): Active; Activity (Histamine H2 receptor [10]): Active; Activity (Histamine H2 receptor [12]): Active
16.2 nM | 47.9 nM | 77.6 nM | 6.49 |  | CC1(C)C(/C=C/C=C/C=C2\N(CCCCCC(=O)NCCCCCCNc3c(NCCCOc4cccc(CN5CCCCC5)c4)c(=O)c3=O)c3ccccc3C2(C)C)=[N+](CCCCS(=O)(=O)[O-])c2ccccc21.O=C(O)C(F)(F)F.O=C(O)C(F)(F)F | Non-Toxic | Activity (HEK-293T [13]): Non-Toxic; Ka (Histamine H2 receptor [5]): 15000 to 33300 M⁻¹ s⁻¹; Activity (Histamine H2 receptor [9]): Active; Activity (Histamine H2 receptor [10]): Active; Activity (Histamine H2 receptor [12]): Active
74.1 nM | 28.2 nM | 17.8 nM |  |  | Cc1cc(/C=C/C=C/c2ccc(N(C)C)cc2)cc(C)[n+]1CCCCNc1c(NCCCOc2cccc(CN3CCCCC3)c2)c(=O)c1=O.O=C(O)C(F)(F)F.O=C([O-])C(F)(F)F | Non-Toxic | Activity (HEK-293T [13]): Non-Toxic; Kd (Histamine H2 receptor [5]): 87.1 nM
170 nM | 562 nM | 324 nM |  |  | CC1(C)C(/C=C/C=C/C=C2\N(CCCCCC(=O)NCCCCNc3c(NCCCOc4cccc(CN5CCCCC5)c4)c(=O)c3=O)c3ccccc3C2(C)C)=[N+](CCCCS(=O)(=O)[O-])c2ccccc21.O=C(O)C(F)(F)F.O=C(O)C(F)(F)F |  | Activity (HEK-293T [17]): Non-Toxic; Activity (HEK-293T [16]): Non-Toxic
120 nM | 288 nM | 269 nM |  |  | C[N+]1=C(/C=C/C=C/C=C2\N(CCCCCC(=O)NCCCCNc3c(NCCCOc4cccc(CN5CCCCC5)c4)c(=O)c3=O)c3ccccc3C2(C)C)C(C)(C)c2ccccc21.O=C(O)C(F)(F)F.O=C([O-])C(F)(F)F |  | Activity (HEK-293T [13]): Non-Toxic; Activity (HEK-293T [18]): Non-Toxic
 | 14.5 nM | 19.5 nM | 7.21 | inactive | Cc1cc(/C=C/C=C/c2ccc(N(C)C)cc2)cc(C)[n+]1CCCCCCNc1c(NCCCOc2cccc(CN3CCCCC3)c2)c(=O)c1=O.O=C(O)C(F)(F)F.O=C([O-])C(F)(F)F | Non-Toxic | 
89.1 nM | 18.6 nM | 17.4 nM | 7.85 | inactive | Cc1cc(/C=C/C=C/c2ccc(N(C)C)cc2)cc(C)[n+]1CCCCCCCNc1c(NCCCOc2cccc(CN3CCCCC3)c2)c(=O)c1=O.O=C(O)C(F)(F)F.O=C([O-])C(F)(F)F | Non-Toxic | Activity (Histamine H2 receptor [20]): Active; Kd (Histamine H2 receptor [5]): 64.6 nM; Ka (Histamine H2 receptor [5]): 71700 M⁻¹ s⁻¹; Activity (HEK-293T [21]): Non-Toxic; Activity (Histamine H2 receptor [9]): Active; Activity (Histamine H2 receptor [12]): Active
